Reference: ChEMBL document CHEMBL3596157, “Heteroaromatic analogs of the resveratrol analog DMU-212 as potent anti-cancer agents” (2015)

Columns and labels:
Assay type in all cases: functional
Malme-3M = test: Growth inhibition of human MALME-3M cells after 48 hrs by SRB assay
In short: (§1)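 NCI-60 panel screen. Cells exposed for 48 h to five concentrations (10−4, 10−5, 10−6, 10−7 and 10−8 M). Sulforhodamine B optical density is read just before compound addition (time zero) and after 48 h, for both treated and vehicle-control wells. Percent growth is calculated against control. GI50 is the concentration giving a 50% reduction in net cell growth relative to cell numbers on day 0.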

[1] = Growth inhibition of human LOXIMVI cells after 48 hrs by SRB assay; conditions: LOX IMVI; in short: as §1
[2] = Growth inhibition of human NCI-ADR-RES cells after 48 hrs by SRB assay; in short: as §1
HL-60(TB) = test: Growth inhibition of human HL-60(TB) cells after 48 hrs by SRB assay; conditions: HL-60, 48 h
In short: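 NCI-60 panel screen: cells were exposed to test agent at five concentrations (10−4, 10−5, 10−6, 10−7 and 10−8 M) for 48 h. Sulforhodamine B optical density was read at time zero and after exposure to compound or vehicle control, and growth percentage versus control was calculated. GI50 was taken as the concentration giving a 50% reduction in net cell growth relative to day 0 cell numbers.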

K562 = test: Growth inhibition of human K562 cells after 48 hrs by SRB assay; conditions: K562, 48 h; in short: as §1
IGROV-1 = test: Growth inhibition of human IGROV1 cells after 48 hrs by SRB assay; conditions: IGROV-1, 48 h; in short: as §1
SNB-19 = test: Growth inhibition of human SNB19 cells after 48 hrs by SRB assay; conditions: SNB-19, 48 h; in short: as §1
OVCAR-4 = test: Growth inhibition of human OVCAR4 cells after 48 hrs by SRB assay; conditions: OVCAR-4, 48 h; in short: as §1
M14 = test: Growth inhibition of human M14 cells after 48 hrs by SRB assay; conditions: M14, 48 h; in short: as §1
OVCAR-5 = test: Growth inhibition of human OVCAR5 cells after 48 hrs by SRB assay; conditions: OVCAR-5, 48 h; in short: as §1
DU-145 = test: Growth inhibition of human DU145 cells after 48 hrs by SRB assay; conditions: DU-145, 48 h; in short: as §1
[3] = Growth inhibition of human SF539 cells after 48 hrs by SRB assay; conditions: SF-539, 48 h; in short: as §1
[4] = Growth inhibition of human COLO205 cells after 48 hrs by SRB assay; conditions: COLO 205, 48 h; in short: as §1
UACC-62 = test: Growth inhibition of human UACC62 cells after 48 hrs by SRB assay; conditions: UACC-62, 48 h
In short: (§2)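 NCI-60 panel cells; preliminary single-dose screen at 10−5 M, then five-dose testing at 10−4 to 10−8 M (tenfold steps) with 48 h exposure. SRB-stained optical density read before compound addition (time zero), after 48 h with compound, and with vehicle control. Percent growth is calculated against control. GI50 is the concentration giving 50% reduction in net growth relative to day-0 cell number.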

786-0 = test: Growth inhibition of human 786-0 cells after 48 hrs by SRB assay; conditions: 786-0, 48 h; in short: as §1
HT-29 = test: Growth inhibition of human HT-29 cells after 48 hrs by SRB assay; conditions: HT-29, 48 h; in short: as §1
SK-MEL-28 = test: Growth inhibition of human SK-MEL-28 cells after 48 hrs by SRB assay; conditions: SK-MEL-28, 48 h; in short: as §1
[5] = Growth inhibition of human MOLT4 cells after 48 hrs by SRB assay; conditions: MOLT-4, 48 h; in short: as §1
[6] = Growth inhibition of human RXF393 cells after 48 hrs by SRB assay; conditions: RXF 393, 48 h; in short: as §1
NCI-H522 = test: Growth inhibition of human NCI-H522 cells after 48 hrs by SRB assay; conditions: NCI-H522, 48 h; in short: as §1
SK-OV-3 = test: Growth inhibition of human SKOV3 cells after 48 hrs by SRB assay; conditions: SK-OV-3, 48 h; in short: as §1
A549 = test: Growth inhibition of human A549/ATCC cells after 48 hrs by SRB assay; conditions: A549, 48 h; in short: as §1
U-251 = test: Growth inhibition of human U251 cells after 48 hrs by SRB assay; conditions: U-251, 48 h; in short: as §2
MDA-MB-468 = test: Growth inhibition of human MDA-MB-468 cells after 48 hrs by SRB assay; conditions: MDA-MB-468, 48 h; in short: as §1
NCI-H226 = test: Growth inhibition of human NCI-H226 cells after 48 hrs by SRB assay; conditions: NCI-H226, 48 h; in short: as §1
MCF7 = test: Growth inhibition of human MCF7 cells after 48 hrs by SRB assay; conditions: MCF7, 48 h; in short: as §1
SNB-75 = test: Growth inhibition of human SNB75 cells after 48 hrs by SRB assay; conditions: SNB-75, 48 h; in short: as §2
UACC-257 = test: Growth inhibition of human UACC257 cells after 48 hrs by SRB assay; conditions: UACC-257, 48 h; in short: as §2
HCT-15 = test: Growth inhibition of human HCT15 cells after 48 hrs by SRB assay; conditions: HCT-15, 48 h; in short: as §1
[7] = Growth inhibition of human RPMI8226 cells after 48 hrs by SRB assay; conditions: RPMI-8226, 48 h; in short: as §1
[8] = Growth inhibition of human Hs578T cells after 48 hrs by SRB assay; conditions: Hs-578T; in short: as §1
KM12 = test: Growth inhibition of human KM12 cells after 48 hrs by SRB assay; conditions: KM12, 48 h; in short: as §1
NCI-H23 = test: Growth inhibition of human NCI-H23 cells after 48 hrs by SRB assay; conditions: NCI-H23, 48 h; in short: as §1
MDA-MB-231 = test: Growth inhibition of human MDA-MB-231/ATCC cells after 48 hrs by SRB assay; conditions: MDA-MB-231, 48 h; in short: as §1
[9] = Growth inhibition of human HOP92 cells after 48 hrs by SRB assay; conditions: HOP-92, 48 h; in short: as §1
CAKI-1 = test: Growth inhibition of human Caki1 cells after 48 hrs by SRB assay; conditions: CAKI-1, 48 h; in short: as §1
NCI-H322M = test: Growth inhibition of human NCI-H322M cells after 48 hrs by SRB assay; in short: as §1
SN12C = test: Growth inhibition of human SN12C cells after 48 hrs by SRB assay; in short: as §1
UO-31 = test: Growth inhibition of human UO31 cells after 48 hrs by SRB assay; conditions: UO-31, 48 h; in short: as §2
SK-MEL-2 = test: Growth inhibition of human SK-MEL-2 cells after 48 hrs by SRB assay; conditions: SK-MEL-2, 48 h; in short: as §1
SW-620 = test: Growth inhibition of human SW620 cells after 48 hrs by SRB assay; conditions: SW-620, 48 h; in short: as §2
A498 = test: Growth inhibition of human A498 cells after 48 hrs by SRB assay; conditions: A498, 48 h; in short: as §1
SK-MEL-5 = test: Growth inhibition of human SK-MEL-5 cells after 48 hrs by SRB assay; conditions: SK-MEL-5, 48 h; in short: as §1
SF-268 = test: Growth inhibition of human SF268 cells after 48 hrs by SRB assay; conditions: SF-268, 48 h; in short: as §1

With `COc1cc(/C=C/c2cc3ccccc3o2)cc(OC)c1OC` the GI50 (Malme-3M) was 0.413 µM, the GI50 [1] was 0.895 µM and the GI50 [2] was 0.511 µM. The GI50 (HL-60(TB)) was 0.356 µM, the GI50 (K562) was 0.267 µM and the GI50 (IGROV-1) was 0.807 µM. It also gave a GI50 (SNB-19) of 0.584 µM, a GI50 (OVCAR-4) of 1.15 µM and a GI50 (M14) of 0.479 µM. It also gave a GI50 (OVCAR-5) of 2.94 µM, a GI50 (DU-145) of 1.86 µM and a GI50 [3] of 0.273 µM. For the same molecule, the GI50 [4] was 0.406 µM, the GI50 (UACC-62) was 0.507 µM and the GI50 (786-0) was 0.85 µM. The GI50 (HT-29) was 0.375 µM, the GI50 (SK-MEL-28) was 0.837 µM and the GI50 [5] was 0.852 µM. For the same molecule, the GI50 [6] was 0.329 µM, the GI50 (NCI-H522) was 0.436 µM and the GI50 (SK-OV-3) was 0.656 µM. It also gave a GI50 (A549) of 0.615 µM, a GI50 (U-251) of 0.668 µM and a GI50 (MDA-MB-468) of 0.662 µM. For the same molecule, the GI50 (NCI-H226) was 1.1 µM, the GI50 (MCF7) was 0.373 µM and the GI50 (SNB-75) was 0.475 µM. It also gave a GI50 (UACC-257) of 16.4 µM, a GI50 (HCT-15) of 0.402 µM and a GI50 [7] of 0.7 µM. It also gave a GI50 [8] of 0.499 µM, a GI50 (KM12) of 0.508 µM and a GI50 (NCI-H23) of 3.09 µM. The GI50 (MDA-MB-231) was 1.17 µM, the GI50 [9] was 0.17 µM and the GI50 (CAKI-1) was 0.58 µM. It also gave a GI50 (NCI-H322M) of 15.9 µM, a GI50 (SN12C) of 4.09 µM and a GI50 (UO-31) of 1.15 µM. For the same molecule, the GI50 (SK-MEL-2) was 0.767 µM, the GI50 (SW-620) was 0.444 µM and the GI50 (A498) was 0.408 µM. The GI50 (SK-MEL-5) was 0.345 µM and the GI50 (SF-268) was 0.861 µM.
